Measured values taken from ChEMBL document CHEMBL2331355, “Synthesis, structure activity relationship and mode of action of 3-substitutedphenyl-1-(2,2,8,8-tetramethyl-3,4,9,10-tetrahydro-2H,8H-pyrano[2,3-f]chromen-6-yl)-propenones as novel anticancer agents in human leukaemia HL-60 cells” (Eur J Med Chem, 2013).
Active and inactive are the calls of the source. The calls are words filed in the database; no cut-off is given here.

Assays:
MCF7 [1] = test: Growth inhibition of human MCF7 cells at 30 uM after 48 hrs by MTT assay; format: functional, cell-based
Method in brief: (§1)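 Single-concentration MTT screen at 50 µM over 48 h in 96-well plates. Compounds giving >50% inhibition were rescreened at 30 µM. OD read at 570 nm, reference 620 nm. Result expressed as % growth inhibition versus untreated control. Mitomycin C, adriamycin or 5-fluorouracil used as positive controls. Mean ± SD of three independent experiments.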

HL-60 [2] = test: Cell cycle arrest in human HL60 cells assessed as S phase cells at 20 uM after 24 hrs by PI staining-based flow cytometric analysis (reference value: 49%); format: functional
HL-60 [3] = test: Cell cycle arrest in human HL60 cells assessed as accumulation of G0/G1 phase cells at 20 uM after 24 hrs by PI staining-based flow cytometric analysis (reference value: 48%); format: functional
HL-60 [4] = test: Cell cycle arrest in human HL60 cells assessed as G2/M phase cells at 20 uM after 24 hrs by PI staining-based flow cytometric analysis (reference value: 3%); format: functional
HL-60 [5] = test: Induction of apoptosis in human HL60 cells assessed as nuclear condensation after 24 hrs by Hoechst 33258 staining; format: functional, cell-based
Method in brief: (§2)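 HL-60 cells (1 × 10⁶/2 ml) treated 24 h at 15 and 20 µM, pelleted at 300 g and washed. Stained with Hoechst 33258, then examined under an inverted fluorescence microscope (10×, UV excitation) for nuclear condensation, blebbing and apoptotic bodies.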

Caco-2 [6] = test: Growth inhibition of human Caco2 cells at 50 uM after 48 hrs by MTT assay; format: functional; details: Caco-2, 48 h, read-out: GI; method in brief: as §1
HL-60 [7] = test: Cell cycle arrest in human HL60 cells assessed as S phase cells at 15 uM after 24 hrs by PI staining-based flow cytometric analysis (reference value: 49%); format: functional
HL-60 [8] = test: Cell cycle arrest in human HL60 cells assessed as S phase cells at 10 uM after 24 hrs by PI staining-based flow cytometric analysis (reference value: 49%); format: functional
HL-60 [9] = test: Cell cycle arrest in human HL60 cells assessed as G2/M phase cells at 5 uM after 24 hrs by PI staining-based flow cytometric analysis (reference value: 3%); format: functional
HL-60 [10] = test: Cell cycle arrest in human HL60 cells assessed as accumulation of G0/G1 phase cells at 10 uM after 24 hrs by PI staining-based flow cytometric analysis (reference value: 48%); format: functional
MDA-MB-435 [11] = test: Growth inhibition of human MDA-MB-435 cells at 50 uM after 48 hrs by MTT assay; format: functional; details: MDA-MB-435, 48 h, read-out: GI; method in brief: as §1
HL-60 [12] = test: Cell cycle arrest in human HL60 cells assessed as G2/M phase cells at 10 uM after 24 hrs by PI staining-based flow cytometric analysis (reference value: 3%); format: functional
HL-60 [13] = test: Cell cycle arrest in human HL60 cells assessed as accumulation of G0/G1 phase cells after 24 hrs by PI staining-based flow cytometric analysis; format: functional
HL-60 [14] = test: Induction of apoptosis in human HL60 cells at 20 uM after 24 hrs by PI-staining based flow cytometric analysis (reference value: 0.7 %); format: functional
MCF7 [15] = test: Growth inhibition of human MCF7 cells at 50 uM after 48 hrs by MTT assay; format: functional; details: MCF7, 48 h, read-out: GI; method in brief: as §1
MDA-MB-435 [16] = test: Growth inhibition of human MDA-MB-435 cells at 30 uM after 48 hrs by MTT assay; format: functional, cell-based; method in brief: as §1
HL-60 [17] = test: Induction of apoptosis in human HL60 cells at 10 uM after 24 hrs by PI-staining based flow cytometric analysis (reference value: 0.7 %); format: functional
HL-60 [18] = test: Cell cycle arrest in human HL60 cells assessed as accumulation of G0/G1 phase cells at 5 uM after 24 hrs by PI staining-based flow cytometric analysis (reference value: 48%); format: functional
HL-60 [19] = test: Cell cycle arrest in human HL60 cells assessed as accumulation of G0/G1 phase cells at 15 uM after 24 hrs by PI staining-based flow cytometric analysis (reference value: 48%); format: functional
PC-3 [20] = test: Growth inhibition of human PC3 cells at 30 uM after 48 hrs by MTT assay; format: functional, cell-based; method in brief: as §1
HL-60 [21] = test: Cytotoxicity against human HL60 cells after 24 hrs by MTT assay; format: functional, cell-based; details: HL-60, 24 h
Method in brief: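 HL-60 cells exposed 24 h to a range of concentrations, then MTT reduction measured. Untreated control OD taken as 100% viability; IC50 derived from the curve. Mean ± SD, n = 8 wells, three independent experiments.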

HL-60 [22] = test: Growth inhibition of human HL60 cells at 30 uM after 48 hrs by MTT assay; format: functional, cell-based; method in brief: as §1
PC-3 [23] = test: Cytotoxicity against human PC3 cells after 48 hrs by MTT assay; format: functional, cell-based; details: PC-3, 48 h
Method in brief: (§3)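 MTT assay in 96-well plates, 48 h exposure across 1–100 µM. OD read at 570 nm against a 620 nm reference. Untreated control OD taken as 100% viability. IC50 derived from the concentration–response curves. Mean ± SD, n = 8 wells, from three independent experiments.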

HL-60 [24] = test: Cell cycle arrest in human HL60 cells assessed as decrease in G2/M phase cells after 24 hrs by PI staining-based flow cytometric analysis; format: functional
HL-60 [25] = test: Cell cycle arrest in human HL60 cells assessed as G2/M phase cells at 15 uM after 24 hrs by PI staining-based flow cytometric analysis (reference value: 3%); format: functional
HL-60 [26] = test: Induction of apoptosis in human HL60 cells assessed as accumulation of sub-G0/G1 phase cells after 24 hrs by PI-staining based flow cytometric analysis; format: functional, cell-based
HL-60 [27] = test: Induction of apoptosis in human HL60 cells assessed as nuclear blebbing after 24 hrs by Hoechst 33258 staining; format: functional, cell-based; method in brief: as §2
HL-60 [28] = test: Induction of apoptosis in human HL60 cells assessed as apoptotic bodies at 20 uM after 24 hrs by Hoechst 33258 staining; format: functional, cell-based; method in brief: as §2
HL-60 [29] = test: Induction of apoptosis in human HL60 cells at 15 uM after 24 hrs by PI-staining based flow cytometric analysis (reference value: 0.7 %); format: functional
Caco-2 [30] = test: Cytotoxicity against human Caco2 cells after 48 hrs by MTT assay; format: functional, cell-based; details: Caco-2, 48 h; method in brief: as §3
ASPC1 [31] = test: Growth inhibition of human AsPC1 cells at 50 uM after 48 hrs by MTT assay; format: functional; details: ASPC1, 48 h, read-out: GI; method in brief: as §1
MIA PaCa-2 [32] = test: Growth inhibition of human MIAPaCa2 cells at 50 uM after 48 hrs by MTT assay; format: functional; details: MIA PaCa-2, 48 h, read-out: GI; method in brief: as §1
HL-60 [33] = test: Growth inhibition of human HL60 cells at 50 uM after 48 hrs by MTT assay; format: functional; details: HL-60, 48 h, read-out: GI; method in brief: as §1
PC-3 [34] = test: Growth inhibition of human PC3 cells at 50 uM after 48 hrs by MTT assay; format: functional; details: PC-3, 48 h, read-out: GI; method in brief: as §1
Caco-2 [35] = test: Growth inhibition of human Caco2 cells at 30 uM after 48 hrs by MTT assay; format: functional, cell-based; method in brief: as §1
HL-60 [36] = test: Induction of mitochondrial membrane potential loss in human HL60 cells at 15 uM after 24 hrs by rhodamine-123 staining method (reference value: 7%); format: functional
Method in brief: (§4)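 HL-60 cells (1 × 10⁶/2 ml/well) treated 24 h at 15 or 20 µM, then incubated with rhodamine-123 (200 nM) for 40 min. Loss of dye uptake measured by flow cytometry. Camptothecin (4 µM, 6 h) as positive control. Representative of three experiments.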

HL-60 [37] = test: Cell cycle arrest in human HL60 cells assessed as S phase cells at 5 uM after 24 hrs by PI staining-based flow cytometric analysis (reference value: 49%); format: functional
HL-60 [38] = test: Induction of apoptosis in human HL60 cells assessed as DNA fragmentation at 20 uM after 24 hrs by SDS-PAGE analysis; format: functional, cell-based; details: in the assay text read “agarose gel electrophoresis” for “SDS-PAGE analysis”
Method in brief: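 HL-60 cells (2 × 10⁶/3 ml/well) treated at 20 µM for 24 h. Lysed, then digested with RNase (400 µg/ml, 37 °C, 90 min) and proteinase K (200 µg/ml, 50 °C, 1 h). DNA extracted with phenol/chloroform/isoamyl alcohol and alcohol-precipitated. Run on 1.8% agarose gel at 70 V for 1 h, stained with ethidium bromide, and scored for laddering.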

MIA PaCa-2 [39] = test: Cytotoxicity against human MIAPaCa2 cells after 48 hrs by MTT assay; format: functional, cell-based; details: MIA PaCa-2, 48 h; method in brief: as §3
HL-60 [40] = test: Cell cycle arrest in human HL60 cells assessed as decrease in S phase cells after 24 hrs by PI staining-based flow cytometric analysis; format: functional
MIA PaCa-2 [41] = test: Growth inhibition of human MIAPaCa2 cells at 30 uM after 48 hrs by MTT assay; format: functional, cell-based; method in brief: as §1
ASPC1 [42] = test: Growth inhibition of human AsPC1 cells at 30 uM after 48 hrs by MTT assay; format: functional, cell-based; method in brief: as §1
HL-60 [43] = test: Induction of mitochondrial membrane potential loss in human HL60 cells at 20 uM after 24 hrs by rhodamine-123 staining method (reference value: 7%); format: functional; method in brief: as §4
HL-60 [44] = test: Induction of apoptosis in human HL60 cells at 5 uM after 24 hrs by PI-staining based flow cytometric analysis (reference value: 0.7 %); format: functional
PC-3 [45] = test: Growth inhibition of human PC3 cells at 10 uM after 48 hrs by MTT assay; format: functional; details: PC-3, 48 h, read-out: GI
Method in brief: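 MTT assay. Suspension or adherent cells were exposed to compound for 48 h. OD was read at 570 nm (reference 620 nm), with untreated control OD set as 100% viability. Results are percent growth inhibition, mean ± SD of three independent experiments.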

## CC1(C)CCc2cc(C(=O)/C=C/c3ccc(C#N)cc3)c3c(c2O1)CCC(C)(C)O3
MCF7 [1]
  growth inhibition (GI): Active
HL-60 [2]
  Activity: 9%
HL-60 [3]
  Activity: 88%
HL-60 [4]
  Activity: 3%
HL-60 [5]
  Activity: Dose-dependent effect
Caco-2 [6]
  inhibition of growth at 50 µM: 93%
HL-60 [7]
  Activity: 23%
HL-60 [8]
  Activity: 39%
HL-60 [9]
  Activity: 6%
HL-60 [10]
  Activity: 56%
MDA-MB-435 [11]
  inhibition of growth at 50 µM: 88%
HL-60 [12]
  Activity: 5%
HL-60 [13]
  Activity: Dose-dependent effect
HL-60 [14]
  Activity: 71%
MCF7 [15]
  inhibition of growth at 50 µM: 78%
MDA-MB-435 [16]
  growth inhibition (GI): Active
HL-60 [17]
  Activity: 11%
HL-60 [18]
  Activity: 48%
HL-60 [19]
  Activity: 73%
PC-3 [20]
  growth inhibition (GI): Active
HL-60 [21]
  IC50: 16 µM
HL-60 [22]
  growth inhibition (GI): Active
PC-3 [23]
  IC50: 7 µM
HL-60 [24]
  Activity: Dose-dependent effect
HL-60 [25]
  Activity: 4%
HL-60 [26]
  Activity: Dose-dependent effect
HL-60 [27]
  Activity: Dose-dependent effect
HL-60 [28]
  Activity: Active
HL-60 [29]
  Activity: 31%
Caco-2 [30]
  IC50: 12 µM
ASPC1 [31]
  inhibition of growth at 50 µM: 48%
MIA PaCa-2 [32]
  inhibition of growth at 50 µM: 76%
HL-60 [33]
  inhibition of growth at 50 µM: 93%
PC-3 [34]
  inhibition of growth at 50 µM: 76%
Caco-2 [35]
  growth inhibition (GI): Active
HL-60 [36]
  Activity: 49%
HL-60 [37]
  Activity: 46%
HL-60 [38]
  Activity: Active
MIA PaCa-2 [39]
  IC50: 12 µM
HL-60 [40]
  Activity: Dose-dependent effect
MIA PaCa-2 [41]
  growth inhibition (GI): Active
ASPC1 [42]
  growth inhibition (GI): Active
HL-60 [43]
  Activity: 61%
HL-60 [44]
  Activity: 1%

## COc1ccc(OC)c(/C=C/C(=O)c2cc3c(c4c2OC(C)(C)CC4)OC(C)(C)CC3)c1
Caco-2 [6]
  inhibition of growth at 50 µM: 23%
MDA-MB-435 [11]
  inhibition of growth at 50 µM: 52%
MCF7 [15]
  inhibition of growth at 50 µM: 15%
ASPC1 [31]
  inhibition of growth at 50 µM: 2%
MIA PaCa-2 [32]
  inhibition of growth at 50 µM: 17%
HL-60 [33]
  inhibition of growth at 50 µM: 27%
PC-3 [34]
  inhibition of growth at 50 µM: 36%

## CO[C@@]12[C@H](COC(N)=O)C3=C(C(=O)C(C)=C(N)C3=O)N1C[C@@H]1N[C@@H]12 [MITOMYCIN]
PC-3 [45]
  inhibition of growth at 10 µM: 68%
